Source: ChEMBL document CHEMBL2390908, “Mapping the Vif-A3G interaction using peptide arrays: a basis for anti-HIV lead peptides” (Bioorg Med Chem, 2013)
Calls of active or inactive are those of the source. The rule behind the calls is not given here.

Tests used:
[1] = test system: Human immunodeficiency virus 1; test: Binding affinity to N-terminal His6-tagged HIV1 HXB2 Vif CTD (141 to 192 amino acids) expressed in Escherichia coli MC-1061 after overnight incubation by chemiluminescence assay
Procedure, shortened: (§1)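 Immobilized peptide arrays blocked 4 h in 3.5% milk in 50 mM Tris-HCl pH 8, 150 mM NaCl, 1% Tween 20, then probed overnight at 4 °C with purified His-tagged protein in that buffer (full-length Vif 2 μM final; Vif CTD 7 μM final). Detection used anti-Vif mAb, HRP goat anti-mouse and chemiluminescence. Two experiments, duplicate arrays per slide.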

[2] = test system: Human immunodeficiency virus 1; test: Binding affinity to full length N-terminal His6-tagged HIV1 HXB2 Vif expressed in Escherichia coli MC-1061 after overnight incubation by chemiluminescence assay; procedure, shortened: as §1
293T = test: Binding affinity to HIV1 Vif expressed in human 293T cells assessed as inhibition of A3G degradation at 100 uM after 24 hrs by Western blot analysis; assay type: cell-based; conditions: Human immunodeficiency virus 1
Procedure, shortened: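 293T cells co-transfected by calcium phosphate with Myc/His6-tagged A3G and HVif vectors (empty pcDNA3.1 in place of Vif as control). Medium replaced 8 h post-transfection, peptides added at 100 μM for a further 24 h. Lysates immunoblotted with anti-Myc (A3G) and anti-Vif antibodies. A3G bands quantified densitometrically, with A3G intensity in the no-Vif control set to 100%.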

H9 = test: Cytotoxicity against human H9 cells at 50 to 100 uM after 2 hrs; assay type: cell-based; conditions: h9, 2 h
[3] = test system: Human immunodeficiency virus 1; test: Antiviral activity against HIV1 infected in human H9 cells assessed as inhibition of viral propagation at 50 to 100 uM incubated for 2 hrs prior to infection measured on day 7 to 9 by MAGI assay; assay type: functional, organism-based
Procedure, shortened: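 H9 cells, which express endogenous A3G, pretreated 2 h with peptides at 50 and 100 μM, then infected with wt HIV-1 HXBII at MOI 0.05. Media collected on days 5, 7 and 9 post-infection, and released-virus infectivity titered by MAGI assay.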

Substance	Activity [1]	Activity [2]	inhibition (293T)	Activity (H9)	inhibition [3]
H-NTVWLCYEVKTKGPS-OH	Active	Active	–	–	–
H-WVRGRHETYLCYEVE-OH	Active	Active	Active	Non-toxic	Active
H-LDVIPFWKLDLDQDY-OH	Active	Active	Active	Non-toxic	inactive
H-DGPRATMKIMNYDEF-OH	Active	Active	–	–	–
H-MRFFHWFSKWRKLHR-OH	Active	Active	–	–	–
H-HQGCPFQPWDGLDEH-OH	inactive	Active	–	–	–

Second part, led by results:

Activity [1]	Activity [2]	Substance	inhibition (293T)	Activity (H9)	inhibition [3]
inactive	Active	H-AGAKISIMTYSEFKH-OH	–	–	–
Active	Active	H-TFLAEDPKVTLTIFV-OH	–	–	–
Active	Active	H-YSQRELFEPWNNLPK-OH	–	–	–
Active	Active	H-QEMAKFISKNKHVSL-OH	–	–	–
